Assay results published in paper PMC7144688 (Cell chemical biology, 2020).
Blank lines part the entries; values can stand above or below the molecule they belong to.

Experiments:
[1] = system: androgen receptor (AR); assay: AR-mediated transcription assay in MDA-kb2 cells; assay type: cell-based, human; conditions: 0.2 nM DHT, 20 h
Summary of the method: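 MDA-kb2 cells carrying a stable androgen/glucocorticoid-responsive firefly luciferase reporter were seeded at 20,000 cells/well in Leibovitz's L-15 with 10% charcoal-stripped FBS (0% CO2) and grown to 80% confluence. Cells were co-treated with DHT and graded test compound for 20 h, lysed in Bright-Glo reagent for 4 min at room temperature, and luminescence was read.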

[2] = target: 6P chaperone complex (Hsp90, Hsp70, Hop, BAG1, Aha1 & Hsp40) refolding of FLuc (Homo sapiens, UniProt O95433+P08238+P0DMV8); assay: In vitro refolding of heat-denatured firefly luciferase by 6P chaperone complex; assay type: biochemical; conditions: 15 μM
[3] = target: Aha1-stimulated Hsp90 (ASH) ATPase activity (Homo sapiens, UniProt O95433+P08238); assay: Aha1-stimulated Hsp90; assay type: biochemical
[4] = target: human Hsp90β (human, UniProt P08238 1-724); assay: other fluorescence titration
Chain of human Hsp90β (P08238 whole entry): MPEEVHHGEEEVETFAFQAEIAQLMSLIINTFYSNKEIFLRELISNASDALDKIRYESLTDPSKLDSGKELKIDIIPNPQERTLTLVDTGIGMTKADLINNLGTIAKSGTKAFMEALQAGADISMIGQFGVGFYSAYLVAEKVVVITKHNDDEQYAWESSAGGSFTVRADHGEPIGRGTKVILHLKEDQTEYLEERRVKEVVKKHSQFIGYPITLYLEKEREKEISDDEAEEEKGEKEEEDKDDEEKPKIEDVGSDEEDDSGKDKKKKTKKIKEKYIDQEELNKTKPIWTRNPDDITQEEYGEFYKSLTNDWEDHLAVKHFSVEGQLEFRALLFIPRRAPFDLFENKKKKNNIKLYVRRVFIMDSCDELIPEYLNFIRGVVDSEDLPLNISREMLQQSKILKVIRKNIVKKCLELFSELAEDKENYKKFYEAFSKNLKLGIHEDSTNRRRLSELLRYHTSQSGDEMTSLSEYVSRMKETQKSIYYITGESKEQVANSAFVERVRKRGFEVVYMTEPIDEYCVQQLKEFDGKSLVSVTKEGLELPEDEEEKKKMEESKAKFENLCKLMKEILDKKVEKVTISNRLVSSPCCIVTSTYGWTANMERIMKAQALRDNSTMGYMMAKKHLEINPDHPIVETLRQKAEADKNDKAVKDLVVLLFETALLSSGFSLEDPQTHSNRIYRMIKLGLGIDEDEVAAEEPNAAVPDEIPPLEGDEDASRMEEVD

Chain of 6P chaperone complex (Hsp90, Hsp70, Hop, BAG1, Aha1 & Hsp40) refolding of FLuc (O95433 whole entry): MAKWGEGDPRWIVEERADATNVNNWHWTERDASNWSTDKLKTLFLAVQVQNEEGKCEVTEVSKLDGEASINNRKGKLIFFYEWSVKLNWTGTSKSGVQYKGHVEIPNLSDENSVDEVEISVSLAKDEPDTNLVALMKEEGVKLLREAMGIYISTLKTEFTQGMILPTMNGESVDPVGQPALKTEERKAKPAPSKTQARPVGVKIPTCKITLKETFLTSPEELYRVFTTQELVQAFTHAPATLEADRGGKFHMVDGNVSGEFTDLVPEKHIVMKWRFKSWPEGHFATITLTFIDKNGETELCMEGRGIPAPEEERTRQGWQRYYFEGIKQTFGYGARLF
Chain of 6P chaperone complex (Hsp90, Hsp70, Hop, BAG1, Aha1 & Hsp40) refolding of FLuc (P08238 whole entry): as the sequence (P08238 whole entry) above
Chain of 6P chaperone complex (Hsp90, Hsp70, Hop, BAG1, Aha1 & Hsp40) refolding of FLuc (P0DMV8 whole entry): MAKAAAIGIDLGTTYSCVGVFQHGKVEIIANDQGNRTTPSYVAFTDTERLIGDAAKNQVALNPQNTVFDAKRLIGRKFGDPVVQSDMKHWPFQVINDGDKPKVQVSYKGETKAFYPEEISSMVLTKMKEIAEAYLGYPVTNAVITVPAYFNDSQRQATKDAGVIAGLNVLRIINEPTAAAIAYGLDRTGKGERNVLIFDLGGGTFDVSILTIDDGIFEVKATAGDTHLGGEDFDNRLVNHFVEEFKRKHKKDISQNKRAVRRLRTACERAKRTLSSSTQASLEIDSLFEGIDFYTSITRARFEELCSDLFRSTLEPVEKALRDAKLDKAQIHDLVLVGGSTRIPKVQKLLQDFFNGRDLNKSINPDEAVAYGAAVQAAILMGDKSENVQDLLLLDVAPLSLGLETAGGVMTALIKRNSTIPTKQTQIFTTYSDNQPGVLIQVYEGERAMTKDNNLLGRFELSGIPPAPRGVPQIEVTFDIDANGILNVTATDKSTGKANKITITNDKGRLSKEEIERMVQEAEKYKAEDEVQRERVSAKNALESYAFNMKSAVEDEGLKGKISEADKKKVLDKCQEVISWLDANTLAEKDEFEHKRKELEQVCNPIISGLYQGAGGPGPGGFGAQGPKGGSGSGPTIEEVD
Chain of Aha1-stimulated Hsp90 (ASH) ATPase activity (O95433 whole entry): as the sequence (O95433 whole entry) above
Chain of Aha1-stimulated Hsp90 (ASH) ATPase activity (P08238 whole entry): as the sequence (P08238 whole entry) above

Molecule: C=CCNC1=C2C[C@@H](C)C[C@H](OC)[C@H](O)[C@@H](C)/C=C(\C)[C@H](OC(N)=O)[C@@H](OC)/C=C\C=C(/C)C(=O)NC(=CC1=O)C2=O [17-AAG]
IC50 of AR-dependent luciferase expression [1]: better than that of the Hsp90i 17-AAG

Molecule: COC1=C2C[C@@H](C)C[C@H](OC)[C@H](O)[C@@H](C)/C=C(\C)[C@H](OC(N)=O)[C@@H](OC)/C=C\C=C(/C)C(=O)NC(=CC1=O)C2=O [GA, geldanamycin]
reduction in FLuc refolding [2]: 25%
activity in ASH assay (screen) [3]: failed to completely inhibit the ASH activity

Further lines, results first:

effect on FLuc refolding [2]: completely block
Molecule: CCn1c(=O)/c(=C2\Sc3cc(Cl)ccc3N2C)s/c1=C\c1scc[n+]1Cc1ccccc1.[Cl-] [JG98]

IC50 of AR-dependent luciferase expression [1]: similar
Molecule: O=C(Nc1cccc(Cl)c1Cl)C1CCCCC1 [MJC13]

binding result [4]: binds
B1: acrylodan-labeled CTD of Aha1 (domain or fragment, human, UniProt O95433 164-338, looked up)
chain: ILPTMNGESVDPVGQPALKTEERKAKPAPSKTQARPVGVKIPTCKITLKETFLTSPEELYRVFTTQELVQAFTHAPATLEADRGGKFHMVDGNVSGEFTDLVPEKHIVMKWRFKSWPEGHFATITLTFIDKNGETELCMEGRGIPAPEEERTRQGWQRYYFEGIKQTFGYGARLF
modifications: acrylodan on cysteine residues
